Laboratory results published in ChEMBL document CHEMBL1152658, “Antioxidant activity of benzoxazolinonic and benzothiazolinonic derivatives in the LDL oxidation model” (2009).
The source made the active and inactive calls. No cut-off for these calls is given here.

Tests used:
[1] = Cytoprotective activity against minimally oxidized LDL-induced cytotoxicity in BAEC assessed as cell vitality at 10 uM treated for 24 hrs before mO-LDL challenge measured after 16 hrs by MTT assay; type: functional, Bos taurus
How it was run: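 Primary bovine aortic endothelial cells grown in DMEM with 10% newborn calf serum, glutamine and penicillin. Pretreated 24 h with drug in methanol, then 16 h at 37 °C with air-oxidized LDL (100 µg protein/mL, made by incubating LDL at 30 °C without CuSO4 or AAPH) plus drug (final 10 µM). MTT (5 mg solution in PBS) added for 5 h. Formazan dissolved in dimethylformamide, A590 read, expressed as % of control wells.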

BAEC [2] = test: Cytoprotective activity against LDL-induced cytotoxicity in BAEC assessed as decrease in LDH release at 10 uM treated for 24 hrs before LDL challenge measured after 16 hrs by spectrometry; type: functional; settings: Bos taurus
How it was run: (§1)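 BAECs (primary, bovine aorta) in DMEM with 10% newborn calf serum, glutamine, penicillin. Pretreated 24 h with drug in methanol (final 10 µM), then 16 h at 37 °C with drug plus native LDL or mO-LDL at 100 µg/mL (mO-LDL from LDL incubated at 30 °C without oxidant). Medium LDH read spectrometrically by NAD reduction, expressed as % of total LDH released by 0.1% Triton X-100; mean (SD) of two incubations in triplicate.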

[3] = Cytoprotective activity against minimally oxidized LDL-induced cytotoxicity in BAEC assessed as LDH release at 10 uM treated for 24 hrs before mO-LDL challenge measured after 16 hrs by spectrometry; type: functional, Bos taurus; how it was run: as §1
[4] = Inhibition of CuSO4-induced human LDL oxidation assessed as ratio of length of lag phase of conjugated diene formation in presence of compound to untreated control at 5 uM measured every 10 mins for 8 hrs by spectrophotometry; type: functional
How it was run: (§2)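 Human LDL taken from fasting normolipidemic volunteers by sequential NaBr density ultracentrifugation (1.019–1.063 g/mL), protein measured by Peterson method. Oxidation started with 16.6 µM CuSO4 or 2 mM AAPH, compound at 1–100 µM. Conjugated dienes read at 234 nm every 10 min for 8 h at 30 °C. R = lag phase with compound / lag phase without compound.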

[5] = Inhibition of CuSO4-induced human LDL oxidation assessed as length of lag phase of conjugated diene formation measured every 10 mins for 8 hrs by spectrophotometry; type: functional
How it was run: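 Human LDL (NaBr density ultracentrifugation, 1.019–1.063 g/mL) oxidized with 16.6 µM CuSO4 at 30 °C. Diene conjugation followed at 234 nm every 10 min for 8 h. Lag-phase length taken from the kinetic curves.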

[6] = Inhibition of CuSO4-induced human LDL oxidation assessed as ratio of length of lag phase of conjugated diene formation in presence of compound to untreated control at 10 uM measured every 10 mins for 8 hrs by spectrophotometry; type: functional; how it was run: as §2
BAEC [7] = test: Cytoprotective activity against minimally oxidized LDL-induced cytotoxicity in BAEC assessed as decrease in number of detached and shrunk cells at 10 uM treated for 24 hrs before mO-LDL challenge measured after 16 hrs by spectrometry; type: functional, cell-based; settings: Bos taurus
How it was run: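 BAECs pretreated 24 h with drug (final 10 µM in methanol), then exposed 16 h at 37 °C to mO-LDL (100 µg protein/mL, air-oxidized LDL) with drug. Cells examined for morphology: contraction, cytoplasmic ramification, rounding and detachment from wells.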

[8] = Inhibition of AAPH-induced human LDL oxidation assessed as ratio of length of lag phase of conjugated diene formation in presence of compound to untreated control at 5 uM measured every 10 mins for 8 hrs by spectrophotometry; type: functional; how it was run: as §2
[9] = Inhibition of CuSO4-induced human LDL oxidation assessed as ratio of length of lag phase of conjugated diene formation in presence of compound to untreated control at 100 uM measured every 10 mins for 8 hrs by spectrophotometry; type: functional; how it was run: as §2

Row | Structure (SMILES) | Activity [1] [%] | Activity (BAEC [2]) | Activity [3] [%] | Ratio [4] | Activity [5] | Ratio [6] | Activity (BAEC [7]) | Ratio [8] | Ratio [9]
1 | CCCN1CCc2cc3sc(=O)n(C)c3cc2C1c1cccc(OC)c1 (stereo not given) | 90 | inactive | 14.6 | 2.1 | Dose-dependent effect | > 5 | Active | 1.9 | > 5
2 | COc1cccc(C2NCCc3cc4sc(=O)n(C)c4cc32)c1 (stereo not given) | 90 | inactive | 14.5 | 2.1 | Dose-dependent effect | > 5 | Active | 2 | > 5
3 | CCCN1CCc2c([nH]c3ccc(CC)cc23)C1c1cccc(OC)c1.Cl (stereo not given) | 90 | inactive | 15.32 | 1.6 | Dose-dependent effect | > 5 | Active | 1.5 | > 5
4 | COc1cccc(C2=NCCc3cc4oc(=O)n(C)c4cc32)c1 | 90 | inactive |  | 1 | Dose-dependent effect | 1.8 | Active |  | > 5
5 | COc1cccc(C2=NCCc3cc4sc(=O)n(C)c4cc32)c1 | 90 | inactive | 14.12 | 2.5 | Dose-dependent effect | > 5 | Active | 2.5 | > 5
6 | CCCCCCCCCN1CCc2cc3oc(=O)n(C)c3cc2C1c1cccc(OC)c1 (stereo not given) | 90 | inactive |  | 1.7 | Dose-dependent effect | 3.8 | Active |  | > 5
7 | CCCN1CCc2cc3oc(=O)n(C)c3cc2C1c1cccc(O)c1 (stereo not given) | 90 | inactive | 13.5 | 2.5 | Dose-dependent effect | > 5 | Active | 2.4 | > 5
8 | COc1ccc2[nH]cc(CCNC(C)=O)c2c1 [MELATONIN] | 90 | inactive |  |  | Dose-dependent effect |  | Active |  | 1.5
9 | CCCN1CCc2cc(O)c(NC)cc2C1c1cccc(OC)c1 (stereo not given) | 90 | inactive | 13.2 | 3.2 | Dose-dependent effect | > 5 | Active | 3.3 | > 5
10 | CCCN1CCc2cc3oc(=O)n(C)c3cc2C1c1cccc(OC)c1 (stereo not given) | 90 | inactive |  | 1.5 | Dose-dependent effect | 3.3 | Active |  | > 5
11 | CCCN1CCc2cc(O)c(NC)cc2C1c1cccc(O)c1 (stereo not given) | 90 | inactive | 14.1 |  |  |  | Active |  | 
12 | COc1cccc(C2NCCc3cc4oc(=O)n(C)c4cc32)c1 (stereo not given) | 90 | inactive |  | 1 | Dose-dependent effect | 1.8 | Active |  | > 5
13 | COc1ccc2[nH]c(=O)oc2c1 [COIXOL] | 90 | inactive |  |  | Dose-dependent effect |  |  |  | 1.5
